What was measured:
[1] = target: T1, ATP-dependent translocase ABCB1 (Homo sapiens, UniProt P08183); test: Inhibition of MDR1-mediated rhodamine 123 uptake expressed in human COLO320 cells assessed as fluorescence activity ratio at 20 ug/mL after 10 mins by flow cytometry relative to parent cells; type: cell-based; conditions: in the assay text read “20 uM” for “20 ug/mL”
Summary of the method: (§1)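 COLO 320 MDR cells (and COLO 205) were held at 1 × 10^6/mL in serum-free RPMI 1640 and given compound (2 or 20 μM) for 10 min at room temperature. […] Rhodamine-123 (5.2 μM final) followed for 20 min at 37 °C; cells were washed twice into PBS. FL-1 of 10 000 cells was read by flow cytometry. FAR was calculated from treated/untreated resistant versus sensitive cells.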

[2] = target: T1, ATP-dependent translocase ABCB1; test: Inhibition of MDR1-mediated rhodamine 123 uptake expressed in mouse L5178Y cells assessed as fluorescence activity ratio at 60 ug/mL after 10 mins by flow cytometry relative to parent cells; type: cell-based; conditions: in the assay text read “60 uM” for “60 ug/mL”
Summary of the method: (§2)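 Mouse L5178Y cells, parental and human MDR1-transfected (kept with 60 ng/mL colchicine), were held at 2 × 10^6/mL in serum-free McCoy's 5A and given compound (2, 6, 20, 60 μM) for 10 min at room temperature. […] Rhodamine-123 (5.2 μM final) followed for 20 min at 37 °C; cells were washed twice into PBS. FL-1 of 10 000 cells was read by flow cytometry. FAR = treated/untreated MDR versus PAR.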

[3] = system: COLO 320; test: Induction of apoptosis in human COLO320 cells preincubated assessed as early apoptosis at 20 uM for 40 mins measured after 24 hrs using annexin V/propidium iodide staining by flow cytometry; type: functional
Summary of the method: (§3)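 COLO 320 MDR cells at 2 × 10^5/mL were exposed to agent for 40 min at 37 °C, with 1% DMSO as solvent control. Cells were then washed twice in PBS and cultured overnight at 37 °C, 5% CO2. After 24 h, supernatant and trypsin-detached cells were pooled and centrifuged. Staining used an annexin V-FITC/propidium iodide kit (rapid protocol), read immediately by flow cytometry.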

[4] = target: T1, ATP-dependent translocase ABCB1; test: Inhibition of MDR1-mediated rhodamine 123 uptake expressed in mouse L5178Y cells assessed as fluorescence activity ratio at 20 ug/mL after 10 mins by flow cytometry relative to parent cells; type: cell-based; conditions: in the assay text read “20 uM” for “20 ug/mL”; summary of the method: as §2
[5] = Induction of cell death in human COLO320 cells preincubated at 20 uM for 40 mins measured after 24 hrs using annexin V/propidium iodide staining by flow cytometry; type: functional, COLO 320
Summary of the method: (§4)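 COLO 320 MDR cells in RPMI 1640 with 10% FBS, at 2 × 10^5/mL, were exposed for 40 min at 37 °C, with 1% DMSO as the solvent control. Cells were washed twice in PBS, then kept in medium overnight at 37 °C, 5% CO2. After 24 h, supernatant and trypsin-detached cells were pelleted and resuspended in PBS. Annexin V-FITC/PI quadrants were read by flow cytometry.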

[6] = target: T1, ATP-dependent translocase ABCB1; test: Inhibition of MDR1-mediated rhodamine 123 uptake expressed in human COLO320 cells assessed as fluorescence activity ratio at 2 ug/mL after 10 mins by flow cytometry relative to parent cells; type: cell-based; conditions: in the assay text read “2 uM” for “2 ug/mL”; summary of the method: as §1
[7] = system: COLO 320; test: Induction of apoptosis in human COLO320 cells preincubated assessed as late apoptosis at 20 uM for 40 mins measured after 24 hrs using annexin V/propidium iodide staining by flow cytometry; type: functional; summary of the method: as §3
[8] = target: T1, ATP-dependent translocase ABCB1; test: Inhibition of MDR1-mediated rhodamine 123 uptake expressed in mouse L5178Y cells assessed as fluorescence activity ratio at 2 ug/mL after 10 mins by flow cytometry relative to parent cells; type: cell-based; conditions: in the assay text read “2 uM” for “2 ug/mL”; summary of the method: as §2
[9] = target: T1, ATP-dependent translocase ABCB1; test: Inhibition of MDR1-mediated rhodamine 123 uptake expressed in mouse L5178Y cells assessed as fluorescence activity ratio at 6 uM after 10 mins by flow cytometry relative to parent cells
[10] = system: COLO 320; test: Induction of apoptosis in human COLO320 cells preincubated assessed as late apoptosis at 200 uM for 40 mins measured after 24 hrs using annexin V/propidium iodide staining by flow cytometry; type: functional; summary of the method: as §3
[11] = Induction of cell death in human COLO320 cells preincubated at 200 uM for 40 mins measured after 24 hrs using annexin V/propidium iodide staining by flow cytometry; type: functional, COLO 320; summary of the method: as §4
[12] = system: COLO 320; test: Induction of apoptosis in human COLO320 cells preincubated assessed as early apoptosis at 200 uM for 40 mins measured after 24 hrs using annexin V/propidium iodide staining by flow cytometry; type: functional; summary of the method: as §3
[13] = target: T1, ATP-dependent translocase ABCB1; test: Inhibition of MDR1-mediated rhodamine 123 uptake expressed in human COLO320 cells assessed as fluorescence activity ratio at 2 uM after 10 mins by flow cytometry relative to parent cells
[14] = target: T1, ATP-dependent translocase ABCB1; test: Inhibition of MDR1-mediated rhodamine 123 uptake expressed in mouse L5178Y cells assessed as fluorescence activity ratio at 2 uM after 10 mins by flow cytometry relative to parent cells

T1 sequence (P08183 whole entry): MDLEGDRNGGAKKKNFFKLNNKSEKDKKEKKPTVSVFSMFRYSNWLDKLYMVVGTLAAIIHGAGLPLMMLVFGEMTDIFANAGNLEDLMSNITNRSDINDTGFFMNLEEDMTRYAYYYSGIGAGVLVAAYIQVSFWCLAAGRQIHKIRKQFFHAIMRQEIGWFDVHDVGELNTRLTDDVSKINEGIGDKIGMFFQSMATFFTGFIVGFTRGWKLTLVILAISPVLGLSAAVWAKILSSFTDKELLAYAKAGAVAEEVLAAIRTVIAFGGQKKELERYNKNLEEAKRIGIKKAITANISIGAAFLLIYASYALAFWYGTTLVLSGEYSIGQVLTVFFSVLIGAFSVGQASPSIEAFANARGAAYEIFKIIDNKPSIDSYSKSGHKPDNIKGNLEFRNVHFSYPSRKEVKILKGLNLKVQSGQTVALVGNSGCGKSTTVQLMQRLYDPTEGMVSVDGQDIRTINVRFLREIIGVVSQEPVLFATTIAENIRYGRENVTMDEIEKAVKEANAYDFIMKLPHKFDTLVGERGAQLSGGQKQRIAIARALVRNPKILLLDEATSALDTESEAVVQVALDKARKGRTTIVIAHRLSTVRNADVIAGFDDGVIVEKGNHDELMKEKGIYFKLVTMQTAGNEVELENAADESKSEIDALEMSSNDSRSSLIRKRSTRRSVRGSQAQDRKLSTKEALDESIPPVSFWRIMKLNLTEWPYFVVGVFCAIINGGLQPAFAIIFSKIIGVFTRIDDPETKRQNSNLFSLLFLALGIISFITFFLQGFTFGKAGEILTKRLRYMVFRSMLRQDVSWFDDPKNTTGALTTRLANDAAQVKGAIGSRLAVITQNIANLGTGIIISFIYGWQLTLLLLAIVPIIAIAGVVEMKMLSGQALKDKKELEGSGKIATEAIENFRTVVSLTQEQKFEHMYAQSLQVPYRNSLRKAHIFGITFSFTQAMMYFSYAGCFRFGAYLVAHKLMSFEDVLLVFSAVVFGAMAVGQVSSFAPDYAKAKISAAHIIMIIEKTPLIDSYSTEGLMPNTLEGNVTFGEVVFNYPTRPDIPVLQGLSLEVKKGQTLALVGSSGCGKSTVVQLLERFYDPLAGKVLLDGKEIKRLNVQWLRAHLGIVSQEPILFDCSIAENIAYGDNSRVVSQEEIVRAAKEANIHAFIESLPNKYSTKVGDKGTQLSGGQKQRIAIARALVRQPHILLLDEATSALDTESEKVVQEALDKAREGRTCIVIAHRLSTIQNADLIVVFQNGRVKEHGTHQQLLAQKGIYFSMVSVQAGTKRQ

Compound | Ratio [1] | Ratio [2] | Activity [3] [%] | Ratio [4] | Activity [5] [%] | Ratio [6] | Activity [7] [%] | Ratio [8] | Ratio [9] | Activity [10] [%] | Activity [11] [%] | Activity [12] [%] | Ratio [13] | Ratio [14]
CC(=O)O[C@@H]1[C@@H](OC(C)=O)C(C)(C)/C=C/[C@H](C)C(=O)[C@@]2(OC(C)=O)C[C@@H](C)[C@H](OC(=O)c3ccccc3)/C2=C/[C@](C)(O)[C@H]1OC(C)=O | 3 | 43.4 | 4.4 | 10.1 | 0.9 | 0.7 | 4.6 | 0.9 | 1.4 | – | – | – | – | –
c1ccc2c(c1)Nc1c(ccc3ccccc13)S2 | – | – | – | – | – | – | – | – | – | 58.56 | 3.24 | 17.55 | – | –
CC(=O)O[C@H]1[C@H](OC(C)=O)/C(C)=C\[C@H]2[C@@H](OC(=O)c3ccccc3)[C@@H](C)C[C@]2(OC(C)=O)[C@@H](OC(C)=O)[C@@H](C)/C=C/C(C)(C)[C@@H]1OC(C)=O (relative stereo) [EUPHOMELLIFERENE A] | 5.5 | 82.2 | 5.39 | 23.1 | 1.11 | – | 7.7 | – | 12.4 | – | – | – | 2 | 1.2
CC(=O)O[C@H]1[C@H](OC(C)=O)/C(C)=C\[C@H]2[C@@H](OC(=O)c3ccccc3)[C@@H](C)C[C@]2(O)[C@@H](OC(C)=O)[C@@H](C)/C=C/C(C)(C)[C@@H]1OC(C)=O (relative stereo) [EUPHOMELLIFERENE B] | 2.8 | 36.1 | 3 | 1.6 | 1.11 | 0.8 | 4.93 | 1.1 | 1.4 | – | – | – | – | –
CC(=O)O[C@H]1[C@H](OC(C)=O)/C(C)=C\[C@H]2[C@@H](OC(=O)c3ccccc3)[C@H](C)C[C@]2(O)C(=O)[C@@H](C)/C=C/C(C)(C)[C@@H]1OC(C)=O (relative stereo) [EUPHOMELLIFERINE] | 5.1 | 72.9 | 6.72 | 12.1 | 0.74 | 1.1 | 4.97 | 1.1 | 2.9 | – | – | – | – | –
